# Yeast lifespan up: yeast lifespan extension | AID 775 | inhibition of the nicotinamide effect, % at 10 µM | hit rate 0.68% among 130,000 | S. cerevisiae growth with nicotinamide, OD615; deaD strain in restrictive glucose medium;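 active = inhibition above a set limit, placed 3 SD over the median of all compounds, cut at about 26% in these data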
#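 assay system = DeaD-strain S. cerevisiae | buffer or medium = restrictive glucose medium | reagent = 1.5 mM nicotinamide | compound = 10 µM single point, 0.25% DMSO | incubation = 48 h compound exposure at 30 °C, humidified | signal = OD615 measurement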
# RAM network inh: inhibitors of the yeast RAM network; inhibition, % at 50 µM; S. cerevisiae dse1pr::URA3 reporter, 5-FOA growth OD615, 2 d; analog-sensitive cbk1-as2 kinase mutant strain; hit rate 1.8% among 190,000;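 active = inhibition above a set limit, 3 SD over mean compound inhibition, cut at about 8.4% in these data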;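 note: inhibition rescues growth on 5-FOA so higher OD means more RAM inhibition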
# Yeast growth inh: yeast BB579 growth reduction in restrictive medium; S. cerevisiae BB579 growth, OD615, 48 h; inhibition, % at 10 µM; hit rate 0.51% among 140,000;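 active = inhibition above a set limit, 3 SD over the mean compound inhibition, cut at about 44% in these data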
#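 controls = amphotericin B 10 µg/mL, positive | assay system = DeaD yeast strain BB579 | schedule = 48 h compound exposure at 30 °C after 4 h preincubation | detection = OD615 turbidity measurement | medium = restrictive CSMM-D medium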
# Numbers stand for hits; i = inactive; nt = no result given. The list is not random: actives were taken first. Their share in the collection is about 2.6%.
SMILES,Yeast lifespan up,RAM network inh,Yeast growth inh
COc1ccc(Cc2n[nH]c(=S)n(N)c2=O)cc1,nt,i,nt
CCN(C(=O)COC(=O)/C=C/c1ccccc1)C1CCCCC1,nt,i,nt
Cc1ccc(NC(=O)c2ccc(COc3ccc4c(c3)CCC4)cc2)c(C)c1,i,i,i
O=C(CN1C(=O)C2CCCCC2C1=O)OCC(=O)c1ccc(Cl)s1 (stereo unspecified),nt,i,nt
CC(=O)c1sc2nc(-c3ccc(C)cc3)c3c(c2c1N)CCCC3,i,i,i
Cc1ccc(C)c(SCC(=O)OCC(=O)NCc2ccccc2)c1,nt,i,nt
CN(C)/C=C(\C#N)C(=O)Nc1ccc(O)cc1F,nt,i,nt
O=C1Nc2ccccc2C1(O)C/C(=N/O)c1ccccc1 (stereo unspecified),nt,i,nt
Cc1ccc(NC(=O)C2C(C(=O)O)C3C=CC2C32CC2)cc1 (stereo unspecified),i,i,i
CCOc1cc(OCC)cc(C(=O)Nc2cccc(C(C)=O)c2)c1,i,i,i
Cc1ccccc1C(=O)NNC(=O)c1ccc(Br)cc1,nt,i,nt
CC(C)NC(=S)N(CCc1ccncc1)C(C)C,nt,i,nt
O=C(NCCc1ccccc1)c1c(F)c(F)c(F)c(F)c1F,i,i,i
COc1ccc(-c2nc3c(c(=O)[nH]c(=O)n3Cc3ccccc3)n2C)cc1,i,i,i
[N-]=[N+]=CC(=O)C(Cc1ccccc1)N1C(=O)c2ccccc2C1=O (stereo unspecified),34,i,i
COc1ccccc1OCCCCN1CCN(c2ccccc2OC)CC1,i,i,i
COc1ccc(C2CC(c3ccccc3)=NN2C(=O)CSc2ncccn2)cc1 (stereo unspecified),i,10.7,i
CCc1n[nH]c(=S)n1/N=C/c1ccc(NC(C)=O)cc1,nt,i,nt
CCC(=O)NC(NC(=S)Nc1ccc(S(N)(=O)=O)cc1)C(Cl)(Cl)Cl (stereo unspecified),i,i,i
CC(C)N(C(=O)COc1ccc(Br)cc1Cl)C(C)C,i,i,i
Cc1cc(C)c2c(N=NN(C)C)[nH]nc2n1,i,i,73
COC(=O)CSCC(=O)Nc1nnc(-c2cccc(C)c2)s1,nt,i,nt
COc1ccccc1CNC(=O)COC(=O)Cn1cnc2ccccc21,nt,i,nt
O=c1oc2ccccc2c(N2CCCC2)c1CN1CCCC1,i,i,86
CCNC(=O)NCCNC(=O)c1cc(OCC(F)(F)F)ccc1OCC(F)(F)F,nt,i,nt
SMILES,Yeast lifespan up,RAM network inh,Yeast growth inh
Cc1ccc(NC(=O)CSc2nnc(-c3cccs3)o2)cc1S(=O)(=O)N(C)C,nt,i,nt
Cc1[nH]c2ccccc2c1/C=N/NC(=O)c1cccc(S(=O)(=O)Nc2ccccc2Cl)c1,i,i,i
CCCCN(C(=O)c1ccc(Cl)c([N+](=O)[O-])c1)c1c(N)n(CCC)c(=O)[nH]c1=O,nt,i,nt
CS(=O)(=O)c1sc2nc(-c3cccs3)cc(-c3ccccc3)c2c1N,i,10.7,i
O=C(O)CCN1C(=O)/C(=C\c2ccncc2)SC1=S,nt,i,nt
COc1cc(Br)cc(-c2nc3c(c(=O)[nH]c(=O)n3Cc3ccccc3)n2C)c1O,63,i,i
Cc1cc(C)cc(CC(Cc2nc3ccccc3[nH]2)c2nc3ccccc3[nH]2)c1 (stereo unspecified),i,i,i
COC(=O)/C=C1/SC(=NC(=O)c2ccccc2)NC1=O,28.1,i,i
C/C(O)=C(/C=NCC(=O)O)C(=O)Nc1nccs1,nt,i,nt
COCCNC(=O)CSCc1cc(C)cc(C)c1,nt,i,nt
Clc1cccc(CN2CCCCCCC2)c1Cl,i,i,i
COc1ccc(/C=C(\C#N)C(=O)OCCNC(=O)c2ccncc2)cc1,nt,i,nt
CCOc1ccc(Br)cc1-c1noc(-c2cccs2)n1,i,8.8,i
O=C1CCCC(=O)C1=C1SCCCS1,i,i,i
CCOc1ccc(-c2nc(C#N)c(NC3CC3)o2)cc1,i,i,i
Brc1ccccc1Cn1c(-c2cscn2)nc2ccccc21,i,i,i
Cn1c(/N=C/c2c[nH]c3ccccc23)nc2ccccc21,i,i,i
O=C(COc1ccc(Cl)cc1Cl)NCC(=O)N/N=C/c1c[nH]c2ccccc12,i,9.8,i
CCOC(=O)c1cnc(SC)nc1Oc1cccc(NS(=O)(=O)c2ccc(Cl)cc2)c1,i,9.2,i
CCN(C(=O)COC(=O)c1ccc(S(=O)(=O)N2CCCc3ccccc32)cc1)C1CCS(=O)(=O)C1 (stereo unspecified),nt,i,nt
CCOC(=O)c1c(NC(=S)Nc2ccc(OC)cc2)sc2c1CCC2,i,i,i
COc1ccc2nc(NC(=S)NC(=O)c3ccco3)sc2c1,nt,i,nt
COc1ccc(-c2csc(CCn3nc(C)cc3C)n2)cc1,nt,i,nt
Cc1cccc(OCCCN2CCCCCC2)c1,i,i,i
CCNc1nc(-c2ccc(OC(F)F)cc2)c(C)s1,nt,i,nt
SMILES,Yeast lifespan up,RAM network inh,Yeast growth inh
COc1ccc(S(=O)(=O)N2CCOCC2)cc1NC(=O)Cn1nnc2ccccc2c1=O,nt,i,nt
O=C(c1ccc(OC2CCN(CCc3ccccc3)CC2)cc1)N1CCCC(CO)C1 (stereo unspecified),nt,i,nt
O=C(CSC1=NCCS1)N1CCN(c2ccc(Cl)cc2)CC1,i,i,51
O=C(c1cccc([N+](=O)[O-])c1)n1nc(-c2ccccc2)nc1NCc1ccccc1,i,9.7,i
O=C(CSc1nc(-c2ccccc2Cl)ns1)c1ccc(Cl)cc1,i,11,i
CCN(Cc1ccccc1)C(=O)c1ccc(CNS(=O)(=O)c2ccc(C)cc2)cc1,i,11,i
O=C(CCc1ccccc1)NNC(=S)NC(=O)c1ccccc1,i,i,69.1
COc1ccc(CCN(C)CC(O)c2ccccc2)cc1OC (stereo unspecified),nt,i,nt
Cc1ccc(Cn2c(C(=O)O)cc3sccc32)cc1,26.3,i,i
O=C1CCN(S(=O)(=O)c2cccs2)c2ccc(C(F)(F)F)cc2N1,nt,i,nt
Cc1ccc(/C(C#N)=C\c2cn(C)c3ccccc23)cc1,i,8.9,i
CN(C)S(=O)(=O)Oc1ccsc1C(=O)Nc1cccc(Cl)c1,i,i,i
CCOC(=O)c1sc(/N=C/c2ccc(O)cc2O)cc1C,i,i,i
Oc1cc(-c2ccccc2)c2ccccc2c1,i,i,97
Cc1nc2ccccn2c1C(=O)NN=C1C2CC3CC(C2)CC1C3,38,i,i
O=C(N/C(=C\c1ccc(Br)cc1)C(=O)N1CCCC1)c1ccccc1F,nt,i,nt
Cc1cc(C)n(CCc2nc(-c3ccc(-c4ccccc4)cc3)cs2)n1,i,8.7,i
CC(C(=O)Nc1ccccc1Sc1ccccc1)N(c1ccccc1)S(C)(=O)=O (stereo unspecified),i,8.4,i
COc1ccc(N/C=C/C(=O)c2sc(-c3ccccc3)nc2C)cc1,i,9.5,i
CCOC(=O)c1cc(CC)sc1/N=C/c1c(O)ccc2ccccc12,32,i,i
COc1ccc(/C=C/C(=O)c2ccccc2)cc1Cn1nnc2ccccc21,i,i,i
Cc1cc(C)cc(N=Cc2ccc([N+](=O)[O-])s2)c1,i,i,100
CCOC(=O)c1c(NC(=O)C(Sc2ccccc2)c2ccccc2)sc(C(N)=O)c1C (stereo unspecified),i,i,i
COCCNC(=S)N/N=C/c1ccc(OCc2ccc(C(=O)OC)cc2)cc1,i,i,i

# Bioassay records deposited in PubChem BioAssay by SRMLSC.
